Experimental data from different studies.
Each line is one published result; the experiments were not run side by side.
Target: Megakaryocyte-associated tyrosine-protein kinase (MATK, Homo sapiens, UniProt P42679)
Sequence (P42679 1-507, as in one of the studies): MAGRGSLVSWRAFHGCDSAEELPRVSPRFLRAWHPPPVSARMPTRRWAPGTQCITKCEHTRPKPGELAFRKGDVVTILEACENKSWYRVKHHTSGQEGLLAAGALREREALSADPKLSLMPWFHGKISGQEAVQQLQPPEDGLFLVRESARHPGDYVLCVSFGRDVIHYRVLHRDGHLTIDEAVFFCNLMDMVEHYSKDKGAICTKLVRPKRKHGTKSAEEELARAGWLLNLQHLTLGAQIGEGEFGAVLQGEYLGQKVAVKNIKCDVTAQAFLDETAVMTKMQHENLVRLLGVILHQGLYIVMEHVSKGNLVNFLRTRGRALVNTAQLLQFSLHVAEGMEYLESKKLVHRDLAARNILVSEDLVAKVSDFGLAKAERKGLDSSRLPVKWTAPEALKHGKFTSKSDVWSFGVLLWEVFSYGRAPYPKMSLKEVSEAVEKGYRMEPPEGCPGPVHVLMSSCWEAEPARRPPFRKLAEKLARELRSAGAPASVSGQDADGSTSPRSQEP

SMILES	read-out	method	concentration	remaining binding [%]
O=C(c1ccc(Nc2ncc(Cl)c(-c3cc4ccccc4s3)n2)cc1)N1CCC(N2CCCC2)CC1	binding	competition with immobilised ligand	1 µM	47
O=C(NCC1CCOCC1)c1n[nH]cc1NC(=O)c1c(F)cccc1F	binding	competition with immobilised ligand	1 µM	79
CN(C)c1nccc(-c2cnc3ncccn23)n1	binding	–	1 µM	50
C[C@@H](c1cccc(C#N)c1)n1cc(Cl)cc(C(N)=O)c1=N	cell-free assay	competition with immobilised ligand	1 µM	100
O=C(NCCCN1CCOCC1)c1ccc(Nc2nccc(-c3cc4ccccc4s3)n2)cc1	binding	competition with immobilised ligand	1 µM	55
C[C@H]1CCN(c2nccc(-c3cnn4ncccc34)n2)C1	binding	–	1 µM	90
CCN1CCN(Cc2ccc(C(=O)Nc3ccc(C)c(Oc4ccc5c(c4)CC(=O)N5)c3)cc2C(F)(F)F)CC1	binding	competition with immobilised ligand	1 µM	100
c1cncc(-c2cccc(Nc3nccc(NC4CCCCC4)n3)c2)c1	binding	competition with immobilised ligand	10 µM	71
CNCc1ccccc1-c1csc([C@@H](C)Nc2nc(C)nc3cc(OC)c(OC)cc23)c1	cell-free assay	competition with immobilised ligand	1 µM	57
O=C(c1ccc(Nc2ncc(Cl)c(-c3ccc(Cl)s3)n2)cc1)N1CCC(N2CCCC2)CC1	binding	competition with immobilised ligand	1 µM	50
COc1ccnn2ncc(-c3ccnc(N(C)C)n3)c12	binding	–	1 µM	100
NS(=O)(=O)c1cc(NC(=O)C2(c3ccccc3Cl)CC2)ccc1Oc1cccc(Cl)c1	cell-free assay	competition with immobilised ligand	1 µM	100
N[C@@H]1CCN(c2nccc(-c3cnn4ncccc34)n2)C1	binding	–	1 µM	100
CO[C@@H](C)c1c(Nc2ccc([C@@H](N(C)C(=O)C3CCS(=O)(=O)CC3)C(F)(F)F)cc2)cnc2cc(Cl)nn12	cell-free assay	competition with immobilised ligand	1 µM	98
COc1cnc(Nc2cccc(S(N)(=O)=O)c2)nc1N1CCN(c2ccccc2)CC1	binding	competition with immobilised ligand	1 µM	57
CN(CCCC(F)(F)F)c1nccc(-c2cnn3ncccc23)n1	binding	–	1 µM	72
CS(=O)(=O)N1CCCC(NC(=O)[C@H](CCC2CCCCC2)NC(=O)c2ccc(CNc3ncnc4c3nnn4-c3ccccc3)cc2)C1 (some centres unmarked)	cell-free assay	competition with immobilised ligand	0.1 µM	100
C[C@@H](c1ccc(-n2cnc3c(N)ncnc32)cc1)N1CCc2nn(C)c(Cc3ccccc3)c2C1=O	binding	competition with immobilised ligand	0.1 µM	69
FC(F)(F)c1ccc2c(c1)nc(-c1cccnc1)n2C1CC1	cell-free assay	competition with immobilised ligand	1 µM	100
CN(C)c1ncc(F)c(-c2cnn3ncccc23)n1	binding	–	1 µM	79
